According to ChEMBL document CHEMBL1671747, “Efficacy and safety of intravenous peramivir for treatment of seasonal influenza virus infection” (Antimicrob Agents Chemother, 2010):
Active and inactive are the calls of the source. No cut-off for these calls is given here.

Key:
[1] = test system: Homo sapiens; assay: Toxicity in human patient infected with Influenza virus assessed as increase in monocyte at 300 mg, iv; assay type: organism-based; conditions: in vivo
How it was run: (§1)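 Adults with seasonal influenza received one intravenous infusion of peramivir (300 or 600 mg) or matching placebo; the median infusion lasted 0.63 h. Blood for haematology, including the white-cell differential, was taken at baseline and on days 3 and 14. Tests were run by blinded technicians. Adverse-event incidence in the 298-subject safety population was compared with placebo by Fisher's exact test.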

[2] = test system: unidentified influenza virus; assay: Antiviral activity against Influenza virus infected in human patient assessed as decrease in virus-positive patients at 300 mg, iv on day 3; assay type: functional
How it was run: (§2)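 Nasal and throat swabs were taken at baseline and on days 2, 3, 5 and 9, held in 2 ml transport medium, and titrated on MDCK cells in triplicate: 10-fold dilutions, 3 μg/ml trypsin, 1 h adsorption, washes, then 3 days at 37°C. CPE gave TCID50/ml by Spearman-Karber; positive meant ≥1.1 log10 TCID50/ml. Proportions were compared by Mantel-Haenszel test stratified for smoking and baseline score.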

[3] = test system: Homo sapiens; assay: Toxicity in human patient infected with Influenza virus assessed as nasopharyngitis at 600 mg, iv; assay type: organism-based; conditions: in vivo
How it was run: (§3)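 In this randomized trial, subjects received a single intravenous infusion of peramivir (300 mg or 600 mg) or matching placebo; the median infusion lasted 0.63 h. Subjects were followed at visits on days 1, 2 (optional), 3, 5, 9 and 14. Adverse-event incidences across the 298 treated subjects were compared with placebo using Fisher's exact test.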

[4] = test system: Homo sapiens; assay: Toxicity in human patient infected with Influenza virus assessed as nasopharyngitis at 300 mg, iv; assay type: organism-based; conditions: in vivo; how it was run: as §3
[5] = test system: Homo sapiens; assay: Toxicity in human patient infected with Influenza virus assessed as increase in blood lactate dehydrogenase at 600 mg, iv; assay type: organism-based; conditions: in vivo
How it was run: (§4)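 One IV dose of 300 or 600 mg or placebo was given to adults with influenza. Blood (hematology, biochemistry) and urine (including NAG, β2- and α1-microglobulin, protein) were sampled at baseline, day 3 and day 14 by blinded technicians. Adverse-event incidence versus placebo was compared by Fisher's exact test.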

[6] = test system: Homo sapiens; assay: Toxicity in human patient infected with Influenza virus assessed as diarrhea at 600 mg, iv; assay type: organism-based; conditions: in vivo
How it was run: (§5)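 Adverse events were recorded after one IV dose of 300 or 600 mg or placebo in adults with influenza. Incidence in each peramivir group was compared with placebo by Fisher's exact test.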

[7] = test system: Homo sapiens; assay: Toxicity in human patient infected with Influenza virus assessed as beta-N-Acetyl-D-glucosaminidase at 300 mg, iv; assay type: organism-based; conditions: in vivo; how it was run: as §4
[8] = test system: Homo sapiens; assay: Toxicity in human patient infected with Influenza virus assessed as occurrence of nausea at 600 mg, iv; assay type: organism-based; conditions: in vivo; how it was run: as §3
[9] = test system: Homo sapiens; assay: Toxicity in human patient infected with Influenza virus assessed as beta2 microglobulin in urine at 600 mg, iv; assay type: organism-based; conditions: in vivo; how it was run: as §4
[10] = test system: Plasma; assay: Plasma concentration in human at 600 mg, iv after 18 to 24 hrs; assay type: ADME, organism-based; conditions: in vivo
How it was run: (§6)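 Subjects received a single IV infusion of 300 or 600 mg (mean 5.0 or 10.0 mg/kg; median infusion 0.63 h). Plasma was sampled just before the infusion ended, and on days 2 and 3. Samples were deproteinized and run on C18 LC/MS-MS. Values are medians at end of infusion, 18–24 h and 36–48 h after infusion.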

[11] = test system: Influenza A virus; assay: Antiviral activity against Influenza A virus H3N2 infected in human patient assessed as alleviation time of symptoms at 300 mg, iv (reference value: 81 hrs); assay type: functional
[12] = test system: Homo sapiens; assay: Toxicity in human patient infected with Influenza virus assessed as increase in aspartate aminotransferase at 600 mg, iv; assay type: organism-based; conditions: in vivo; how it was run: as §4
[13] = test system: Homo sapiens; assay: Toxicity in human patient infected with Influenza virus assessed as white blood cells-positive urine at 300 mg, iv; assay type: organism-based; conditions: in vivo
How it was run: (§7)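 Subjects received a single intravenous peramivir dose (300 or 600 mg) or placebo, infused over a median of 0.63 h. Urinalysis covered protein, albumin and sediment, among other analytes. Urine was collected at baseline and on days 3 and 14 and tested by blinded technicians. Incidence in the safety population (n = 298 treated) was compared with placebo by Fisher's exact test.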

[14] = test system: Homo sapiens; assay: Toxicity in human patient infected with Influenza virus assessed as occurrence of otitis at 600 mg, iv; assay type: organism-based; conditions: in vivo; how it was run: as §3
[15] = test system: Homo sapiens; assay: Toxicity in human patient infected with Influenza virus assessed as prolongation of electrocardiogram QT interval at 300 mg, iv; assay type: organism-based; conditions: in vivo
[16] = test system: Homo sapiens; assay: Toxicity in human patient infected with Influenza virus assessed as increase in alpha1 microglobulin at 600 mg, iv; assay type: organism-based; conditions: in vivo; how it was run: as §4
[17] = test system: unidentified influenza virus; assay: Antiviral activity against Influenza virus infected in human patient assessed as resumption time of usual activities at 300 mg, iv; assay type: functional
[18] = test system: Influenza A virus; assay: Antiviral activity against influenza A virus H1N1 infected in MDCK cells assessed as inhibition of neuraminidase activity by fluorimetric assay; assay type: functional, organism-based
How it was run: (§8)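 Viruses were isolated from baseline patient swabs on MDCK cells. Neuraminidase inhibition was measured by a standard fluorometric assay. IC50 came from plotting percent inhibition of neuraminidase activity against inhibitor concentration, reported as mean ± SD of three independent experiments.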

[19] = test system: Homo sapiens; assay: Toxicity in human patient infected with Influenza virus assessed as increase in blood creatinine level at 600 mg, iv; assay type: organism-based; conditions: in vivo; how it was run: as §4
[20] = test system: Homo sapiens; assay: Toxicity in human patient infected with Influenza virus assessed as decrease in white blood cell count at 600 mg, iv; assay type: organism-based; conditions: in vivo; how it was run: as §4
[21] = test system: Plasma; assay: Plasma concentration in human at 300 mg, iv after 36 to 48 hrs; assay type: ADME, organism-based; conditions: in vivo; how it was run: as §6
[22] = test system: Homo sapiens; assay: Toxicity in human patient infected with Influenza virus assessed as lymphocyte morphology abnormal at 600 mg, iv; assay type: organism-based; conditions: in vivo; how it was run: as §1
[23] = test system: Influenza A virus; assay: Antiviral activity against Influenza A virus H1N1 infected in human patient assessed as alleviation time of symptoms at 600 mg, iv (reference value: 81.4 hrs); assay type: functional
[24] = test system: Homo sapiens; assay: Toxicity in human patient infected with Influenza virus assessed as urine containing albumine at 300 mg, iv; assay type: organism-based; conditions: in vivo; how it was run: as §7
[25] = test system: Homo sapiens; assay: Toxicity in human patient infected with Influenza virus assessed as proteinuria at 600 mg, iv; assay type: organism-based; conditions: in vivo; how it was run: as §7
[26] = test system: Homo sapiens; assay: Toxicity in human patient infected with Influenza virus assessed as white blood cells-positive urine at 600 mg, iv; assay type: organism-based; conditions: in vivo; how it was run: as §7
[27] = test system: Homo sapiens; assay: Toxicity in human patient infected with Influenza virus assessed as diarrhea at 300 mg, iv; assay type: organism-based; conditions: in vivo; how it was run: as §5
[28] = test system: Homo sapiens; assay: Toxicity in human patient infected with Influenza virus assessed as increase in blood phosphate at 300 mg, iv; assay type: organism-based; conditions: in vivo; how it was run: as §4
[29] = test system: Influenza B virus; assay: Antiviral activity against influenza B virus infected in MDCK cells assessed as inhibition of neuraminidase activity by fluorimetric assay; assay type: functional, organism-based; how it was run: as §8
[30] = test system: Homo sapiens; assay: Toxicity in human patient infected with Influenza virus assessed as decrease in white blood cell count at 300 mg, iv; assay type: organism-based; conditions: in vivo; how it was run: as §4
[31] = test system: unidentified influenza virus; assay: Antiviral activity against Influenza virus infected in human patient assessed as reduction in fever at 600 mg, iv after 24 hrs; assay type: functional, organism-based
How it was run: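 A single IV dose of 300 or 600 mg or placebo was given to adults with seasonal influenza. The outcome was the proportion of subjects with postbaseline normal temperature (<37.0°C). Groups were compared by Mantel-Haenszel test stratified for smoking and baseline composite symptom score.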

[32] = test system: Homo sapiens; assay: Toxicity in human patient infected with Influenza virus assessed as occurrence of diarrhea at 600 mg, iv; assay type: organism-based; conditions: in vivo; how it was run: as §3
[33] = test system: Homo sapiens; assay: Toxicity in human patient infected with Influenza virus assessed as increase in alanine aminotransferase at 300 mg, iv; assay type: organism-based; conditions: in vivo; how it was run: as §4
[34] = test system: Plasma; assay: Plasma concentration in human at 600 mg, iv after 36 to 48 hrs; assay type: ADME, organism-based; conditions: in vivo; how it was run: as §6
[35] = test system: unidentified influenza virus; assay: Antiviral activity against Influenza virus infected in human patient assessed as decrease in virus-positive patients at 300 mg, iv on day 9; assay type: functional; how it was run: as §2

CCC(CC)[C@H](NC(C)=O)[C@@H]1[C@H](O)[C@@H](C(=O)O)C[C@H]1NC(=N)N [PERAMIVIR ANHYDROUS]
Activity [1]: Toxic | inhibition (INH) [2]: 36.8% | Activity [3]: Toxic | Activity [4]: Toxic | Activity [5]: Toxic | Activity [6]: Toxic | Activity [7]: Toxic | Activity [8]: 6.1% | Activity [9]: Toxic | Cp [10]: 32.8 ng/mL | Time [11]: 76.1 h | Activity [12]: Toxic | Activity [13]: Toxic | Activity [14]: 1% | Activity [15]: 2% | Activity [16]: Toxic | Time [17]: 125.6 h | IC50 [18]: 9.43 nM | Activity [19]: Toxic | Activity [20]: Toxic | Cp [21]: 5.01 ng/mL | Activity [22]: Toxic | Time [23]: 62.6 h | Activity [24]: Toxic | Activity [25]: Toxic | Activity [26]: Toxic | Activity [27]: Toxic | Activity [28]: Toxic | IC50 [29]: 3 nM | Activity [30]: Toxic | Activity [31]: Active | Activity [32]: 15.2% | Activity [33]: Toxic | Cp [34]: 10.7 ng/mL | inhibition (INH) [35]: 0%
